Measured values reported in ChEMBL document CHEMBL4673206, “Truncated Latrunculins as Actin Inhibitors Targeting Plasmodium falciparum Motility and Host Cell Invasion” (J Med Chem, 2016).

Experiments:
[1] = Inhibition of actin polymerisation in trophozoite-stage of plasmodium falciparum infected in human erythrocytes assessed as parasite growth inhibition measured after 72 hrs by SYBR dye based FACSort flow cytometry analysis; format: cell-based
How it was run: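 Mature pigmented trophozoites at 0.1% parasitemia, 2% hematocrit, exposed to compound over two invasion cycles for 72 h at 37°C. Fixed with 0.25% glutaraldehyde for 1 h at room temperature, washed, stained with SYBR green, and counted by flow cytometry. Triplicate wells.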

[2] = Selectivity index, ratio of CC50 for cytotoxicity against human HepG2 cells to EC50 for inhibition of actin polymerisation in trophozoite-stage of plasmodium falciparum; format: toxicity, cell-based; conditions: read-out: Ratio CC50/EC50
[3] = Selectivity index, ratio of CC50 for cytotoxicity against human HEK293 cells to EC50 for inhibition of actin polymerisation in trophozoite-stage of plasmodium falciparum; format: toxicity, cell-based; conditions: read-out: Ratio CC50/EC50
HepG2 = experiment: Cytotoxicity against human HepG2 cells assessed as reduction in cell viability incubated for 24 hrs by resazurin staining based assay; conditions: hepg2, 24 h
How it was run: (§1)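 HEK293 and HepG2 seeded at 3000 and 5000 cells/well in DMEM with 10% FBS and left to attach 24 h (37°C, 5% CO2). Compounds added as a 1:3 serial dilution from 100 µM top concentration (0.5% DMSO final, 5% FBS final) for 24 h. Resazurin 10 µM added, 3 h, fluorescence at 560/590. Viability normalised to untreated and 100 µM tamoxifen wells; triplicate wells.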

HEK293 = experiment: Cytotoxicity against HEK293 cells assessed as reduction in cell viability incubated for 24 hrs by resazurin staining based assay; conditions: human, hek293, 24 h; how it was run: as §1
[4] = Inhibition of actin polymerisation in Toxoplasma gondii RH infected in human HFF cells assessed as reduction in invasion incubated for 20 mins prior to infection in HFF cells followed by 1 hr incubation under 5% CO2 and subsequent incubation for 72 hrs in DMEM medium 5% CO2 by crystal violet staining based analysis
G-actin polymerization [5] = experiment: Inhibition of KMEI-induced pyrene-labelled G-actin polymerization (unknown origin) at 100 uM preincubated for 1 min followed by KMEI addition and measured at 15 secs interval for 90 mins by spectrofluorimetric analysis relative to control; conditions: human, time 91 min
How it was run: (§2)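 Converted to Mg2+ form with EGTA/MgCl2 for 2 min at room temperature; final actin 2.5 µM. Compound in DMSO added for 1 min, then polymerisation started with KMEI (50 mM KCl, 10 mM imidazole pH 7, 1 mM MgCl2, 1 mM EGTA). Fluorescence ex 365/em 407 nm read every 15 s for 90 min; triplicate.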

G-actin polymerization [6] = experiment: Inhibition of KMEI-induced pyrene-labelled G-actin polymerization (unknown origin) at 10 uM preincubated for 1 min followed by KMEI addition and measured at 15 secs interval for 90 mins by spectrofluorimetric analysis relative to control; conditions: human, time 91 min; how it was run: as §2

COc1ccc(CN2C(=O)SC[C@H]2C2(OC)CC(O)CCO2)cc1 (stereo not given in full) showed an EC50 [1] of over 100 µM.

Molecule COc1ccc(CN2C(=O)SC[C@H]2C2(OC)CC(OC(=O)c3ccc(I)cc3)CCO2)cc1 (mixture of isomers) has an EC50 [1] of 49 µM.

Molecule COc1ccc(CN2C(=O)SC[C@H]2C2(OC)CC(OC(=O)c3cc(C)ccc3-c3cccs3)CCO2)cc1 (mixture of isomers) has an EC50 [1] of 10 µM.

Work on COc1ccc(CN2C(=O)SC[C@H]2C2(OC)CC(OC(=O)c3ccco3)CCO2)cc1 (mixture of isomers) yielded an EC50 [1] of 62 µM.

COc1ccc(CN2C(=O)SC[C@H]2C2(OC)CC(OC(=O)c3ccc(C)cc3-c3ccccc3)CCO2)cc1 (mixture of isomers) showed an EC50 [1] of 13 µM.

For CCCCC(=O)OC1CCOC(OC)([C@@H]2CSC(=O)N2Cc2ccc(OC)cc2)C1 (mixture of isomers), the selectivity ratio [2] was 1, the selectivity ratio [3] was 1 and the CC50 (HepG2) was 111 µM. The CC50 (HEK293) was 103 µM, the EC50 [1] was 66 µM and the EC50 [4] was over 100 µM.

In the case of COc1ccc(CN2C(=O)SC[C@H]2C2(OC)CC(OC(=O)c3cccc(I)c3)CCO2)cc1 (mixture of isomers), the EC50 [1] is reported as 49 µM.

In the case of COc1ccc(CN2C(=O)SC[C@H]2C2(OC)CC(OC(=O)c3ccccc3C3=CCCCC3)CCO2)cc1 (mixture of isomers), the selectivity ratio [2] is reported as 15, the selectivity ratio [3] is reported as 14 and the CC50 (HepG2) is reported as 123 µM. For the same molecule, the CC50 (HEK293) was 109 µM, the inhibition at 1.5 h, 100 µM (G-actin polymerization [5]) was under 10% and the inhibition at 1.5 h, 10 µM (G-actin polymerization [6]) was under 10%. It also gave an EC50 [1] of 7 µM and an EC50 [4] of 16 µM.

COc1ccc(CN2C(=O)SC[C@H]2C2(OC)CC(OC(=O)c3ccccc3-c3cccc4ccccc34)CCO2)cc1 (mixture of isomers) showed a selectivity ratio [2] of 15, a selectivity ratio [3] of 17 and a CC50 (HepG2) of 90 µM. The CC50 (HEK293) was 99 µM, the inhibition at 1.5 h, 100 µM (G-actin polymerization [5]) was under 10% and the inhibition at 1.5 h, 10 µM (G-actin polymerization [6]) was under 10%. For the same molecule, the EC50 [1] was 7 µM and the EC50 [4] was 16 µM.

Work on COc1ccc(CN2C(=O)SC[C@H]2C2(OC)CC(OC(=O)c3ccccc3I)CCO2)cc1 (mixture of isomers) yielded an inhibition at 1.5 h, 100 µM (G-actin polymerization [5]) of under 10%, an inhibition at 1.5 h, 10 µM (G-actin polymerization [6]) of under 10% and an EC50 [1] of 17 µM.

In the case of CCC/C=C/c1ccccc1C(=O)OC1CCOC(OC)([C@@H]2CSC(=O)N2Cc2ccc(OC)cc2)C1 (mixture of isomers), the EC50 [1] is reported as 49 µM.

Molecule COc1ccc(CN2C(=O)SC[C@H]2C2(OC)CC(OC(=O)C3CCCC3)CCO2)cc1 (mixture of isomers) has an EC50 [1] of 66 µM and an EC50 [4] of over 100 µM.

In the case of COc1ccc(CN2C(=O)SC[C@H]2C2(OC)CC(OC(=O)c3ccc(-c4cccs4)cc3)CCO2)cc1 (mixture of isomers), the EC50 [1] is reported as 24 µM.

COc1ccc(CN2C(=O)SC[C@H]2C2(OC)CC(OC(=O)c3ccccc3)CCO2)cc1 (mixture of isomers) gave an EC50 [1] of 31 µM.

Molecule COc1ccc(CN2C(=O)SC[C@H]2C2(OC)CC(OC(=O)c3ccc(C)cc3-c3cccs3)CCO2)cc1 (mixture of isomers) has an EC50 [1] of 15 µM.

For COc1ccc(CN2C(=O)SC[C@H]2C2(OC)CC(OC(=O)c3ccccc3-c3cccs3)CCO2)cc1 (mixture of isomers), the inhibition at 1.5 h, 100 µM (G-actin polymerization [5]) was under 10%, the inhibition at 1.5 h, 10 µM (G-actin polymerization [6]) was under 10% and the EC50 [1] was 7 µM. For the same molecule, the EC50 [4] was 19 µM.

With COc1ccc(CN2C(=O)SC[C@H]2C2(OC)CC(OC(=O)c3cccc(-c4cccs4)c3)CCO2)cc1 (mixture of isomers) the EC50 [1] was 18 µM.

C/C1=C/C(=O)O[C@@H]2C[C@@H](CC[C@H](C)/C=C\CC1)O[C@@](O)([C@@H]1CSC(=O)N1)C2 [LATRUNCULIN B] showed an inhibition at 1.5 h, 100 µM (G-actin polymerization [5]) of 100%, an inhibition at 1.5 h, 10 µM (G-actin polymerization [6]) of 100% and an EC50 [1] of 44 µM.
